Assay [1] concerns the target T1, DNA topoisomerase 1 (Homo sapiens) (UniProt P11387).
T1 sequence (whole entry): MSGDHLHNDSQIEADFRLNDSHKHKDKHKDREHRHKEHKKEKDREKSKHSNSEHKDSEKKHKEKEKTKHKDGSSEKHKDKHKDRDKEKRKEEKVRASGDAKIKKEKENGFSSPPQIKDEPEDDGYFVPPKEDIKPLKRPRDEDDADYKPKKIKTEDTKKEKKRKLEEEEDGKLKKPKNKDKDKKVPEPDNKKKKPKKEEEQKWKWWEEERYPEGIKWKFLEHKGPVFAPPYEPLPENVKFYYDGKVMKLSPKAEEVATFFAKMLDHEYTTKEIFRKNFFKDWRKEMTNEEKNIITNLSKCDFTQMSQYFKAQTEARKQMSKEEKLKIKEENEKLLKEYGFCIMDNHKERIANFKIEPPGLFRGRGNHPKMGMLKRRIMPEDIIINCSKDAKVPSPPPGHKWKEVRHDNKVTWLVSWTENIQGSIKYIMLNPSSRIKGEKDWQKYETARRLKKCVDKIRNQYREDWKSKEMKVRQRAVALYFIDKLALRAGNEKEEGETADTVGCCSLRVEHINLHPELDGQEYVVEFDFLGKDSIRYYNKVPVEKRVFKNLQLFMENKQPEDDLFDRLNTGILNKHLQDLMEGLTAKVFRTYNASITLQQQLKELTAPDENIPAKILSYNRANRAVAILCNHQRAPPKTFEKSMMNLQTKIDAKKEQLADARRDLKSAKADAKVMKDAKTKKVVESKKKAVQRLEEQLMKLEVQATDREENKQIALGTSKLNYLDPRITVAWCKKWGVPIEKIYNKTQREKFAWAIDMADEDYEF
Description: Inhibition of recombinant topoisomerase 1 (unknown origin) assessed as DNA cleavage using 3'-[32P]-labeled 117-bp DNA oligonucleotide at 0.1 uM by PAGE assay. Summed up: (§1)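 Approx. 2 nM 3′-[³²P]-labeled double-stranded DNA incubated with recombinant Top1 and compound at 0.1, 1, 10 or 100 μM for 20 min at 25 °C. Stopped with 0.5% SDS and run on a denaturing gel. […] Run twice.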

Assay [2] has as its target T1, DNA topoisomerase 1 (Homo sapiens). Description: Inhibition of recombinant topoisomerase 1 (unknown origin) assessed as DNA cleavage using 3'-[32P]-labeled 117-bp DNA oligonucleotide at 1 uM by PAGE assay. Also noted: Activity: scale not given: the % may be the effect or the level left. Summed up: as §1
For assay [3] the target is unchanged. Put plainly: Inhibition of recombinant topoisomerase 1 (unknown origin) assessed as DNA cleavage using 3'-[32P]-labeled 117-bp DNA oligonucleotide at 10 uM by PAGE assay. Summed up:
as §1

Assay [4] has the same target. Description: Inhibition of recombinant topoisomerase 1 (unknown origin) assessed as DNA cleavage using 3'-[32P]-labeled 117-bp DNA oligonucleotide at 100 uM by PAGE assay. Summed up:
as §1

Assay [5] can be described thus: (§2) Growth inhibition of human NCI60 cells assessed as cell growth at 10 uM. The following applies: read-out: Activity. Type of assay: functional. Summed up:
(§3)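 NCI-60 single-dose screen at 10 μM across ~60 human cancer cell lines. Reported as growth percent relative to vehicle-treated control, averaged over all lines tested as a mean growth percent.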

For assay [6], the system named is HOP-62. Put plainly: Growth inhibition of human HOP62 cells by five-dose growth inhibition assay. Type of assay: functional.
For assay [7], the system named is HCT-116. Put plainly: Growth inhibition of human HCT116 cells by five-dose growth inhibition assay. Type of assay: functional.
Assay [8] is described as follows: Growth inhibition of human SF539 cells by five-dose growth inhibition assay. In kind it is functional. The following applies: SF-539.
The subject of assay [9] is UACC-62. Put plainly: Growth inhibition of human UACC62 cells by five-dose growth inhibition assay. Type of assay: functional.
The test system of assay [10] is OVCAR-3. Description: Growth inhibition of human OVCAR3 cells by five-dose growth inhibition assay. Type of assay: functional.
Assay [11] relates to SN12C. Put plainly: Growth inhibition of human SN12C cells by five-dose growth inhibition assay. Type of assay: functional.
Assay [12] has as its system DU-145. Put plainly: Growth inhibition of human DU145 cells by five-dose growth inhibition assay. In kind it is functional.
The subject of assay [13] is MCF7. Description: Growth inhibition of human MCF7 cells by five-dose growth inhibition assay. Type of assay: functional.
The target of assay [14] is Tyrosyl-DNA phosphodiesterase 1 (Homo sapiens, UniProt Q9NUW8). Description: Inhibition of recombinant TPD1 (unknown origin) activity using 3'-phosphotyrosine-containing 5'-[32P]-labeled single-stranded DNA oligonucleotide by PAGE assay.
The target in assay [15] is T2, Tyrosyl-DNA phosphodiesterase 2 (Homo sapiens, UniProt O95551).
T2 sequence (O95551 whole entry): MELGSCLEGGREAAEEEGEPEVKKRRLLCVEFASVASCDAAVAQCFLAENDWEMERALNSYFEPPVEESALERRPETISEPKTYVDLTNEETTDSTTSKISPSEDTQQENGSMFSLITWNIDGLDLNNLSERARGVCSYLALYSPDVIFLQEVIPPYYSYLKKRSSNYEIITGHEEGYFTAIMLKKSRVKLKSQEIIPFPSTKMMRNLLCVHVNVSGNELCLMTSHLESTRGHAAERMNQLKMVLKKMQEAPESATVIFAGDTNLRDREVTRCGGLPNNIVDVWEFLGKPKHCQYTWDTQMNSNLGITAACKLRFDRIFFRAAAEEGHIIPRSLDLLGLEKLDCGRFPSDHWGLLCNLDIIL
Description: Inhibition of human recombinant TPD2 activity using 5'phosphotyrosine-containing 19-mer single-stranded oligonucleotide DNA substrate by PAGE assay.

Assay [16] relates to NCI60. The assay is described as §2. In kind it is functional. Summed up: as §3

Activity calls are given as the source filed them. The calls are words filed in the database; no cut-off is given here.

Sequence of Tyrosyl-DNA phosphodiesterase 1 (Q9NUW8 whole entry): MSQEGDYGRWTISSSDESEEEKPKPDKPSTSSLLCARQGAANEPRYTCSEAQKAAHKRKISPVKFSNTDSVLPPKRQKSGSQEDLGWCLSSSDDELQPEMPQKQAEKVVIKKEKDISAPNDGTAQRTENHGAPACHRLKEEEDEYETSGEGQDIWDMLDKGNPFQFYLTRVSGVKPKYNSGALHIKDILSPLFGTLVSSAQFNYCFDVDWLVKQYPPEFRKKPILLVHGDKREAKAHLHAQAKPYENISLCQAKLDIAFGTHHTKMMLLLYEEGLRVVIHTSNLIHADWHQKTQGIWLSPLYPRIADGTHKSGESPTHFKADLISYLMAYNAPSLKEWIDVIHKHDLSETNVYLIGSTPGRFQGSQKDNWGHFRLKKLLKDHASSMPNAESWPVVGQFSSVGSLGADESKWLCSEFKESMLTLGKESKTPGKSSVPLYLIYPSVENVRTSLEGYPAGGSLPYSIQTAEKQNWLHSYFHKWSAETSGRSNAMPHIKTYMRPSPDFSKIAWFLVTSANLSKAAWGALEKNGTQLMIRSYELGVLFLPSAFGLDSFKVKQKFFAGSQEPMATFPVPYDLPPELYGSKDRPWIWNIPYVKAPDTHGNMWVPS

As a reminder, the GI50 is the concentration giving 50% growth inhibition. As for `O=C1c2ccccc2-c2c1c1ccc(F)cc1c(=O)n2CCCn1ccnc1`, the inhibition result in [1], in [2], in assay [3] and in assay [4] was “Active” each time. Also, in [2], the Activity amounted to 75%. Besides, in assay [5], the growth at 10 µM was -8.15%. Besides, the GI50 in assay [6] is 0.49 µM; in assay [7] it was 0.309 µM; in [8] it was 0.417 µM; in assay [9] it was 0.245 µM; in assay [10] it was 1.29 µM; in assay [11], 0.437 µM. For the same molecule, the values for the concentration for 50% growth inhibition (GI50) in assay [12] and in [13] were 0.575 µM and 0.135 µM, respectively.
Consider `O=C1c2ccccc2-c2c1c1ccc(Cl)cc1c(=O)n2CCCN1CCOCC1`, for which the inhibition entry in assay [1], in assay [2], in assay [3] and in assay [4] was “Active” throughout. Further, in [2], the Activity was found to be 50%. Also, the growth at 10 µM in assay [5] worked out at 44.7%. For the same molecule, the GI50 came to 2.14 µM in assay [6]; 1.62 µM in assay [7]; 2.4 µM in assay [8]; 3.31 µM in assay [9]; 6.03 µM in assay [10]; 5.01 µM in assay [11]. Moreover, the GI50 in [12] came out at 4.07 µM; in assay [13] it was 0.372 µM.
As usually defined, the IC50 is the concentration needed to halve the response being measured. Take `O=C1c2ccccc2-c2c1c1ccc(I)cc1c(=O)n2C[C@H](O)CO`: the Activity in assay [2] stood at 50%. The half-inhibitory concentration (IC50) in [14] and in [15] was > 111 µM throughout. In addition, the growth at 10 µM in assay [5] is 39.7%. The concentration for 50% growth inhibition (GI50) in [7] turned out to be 0.631 µM; in [8] it was 3.02 µM; in assay [9], 2.14 µM; in [10] it was 5.27 µM; in assay [11], 4.27 µM; in [13], 0.331 µM.
On to `O=C1c2ccccc2-c2c1c1ccncc1c(=O)n2CCCN1CCOCC1`, for which the Activity in assay [2] is 50%. For the same molecule, in [16], the outcome was inactive.
The corresponding values for `COC(=O)c1ccc2c3c(n(C[C@H](O)CO)c(=O)c2c1)-c1ccccc1C3=O` are 20% and “inactive”.

The values above are taken from ChEMBL document CHEMBL3580647, “Discovery of potent indenoisoquinoline topoisomerase I poisons lacking the 3-nitro toxicophore” (J Med Chem, 2015).
